Assay results from ChEMBL document CHEMBL5247575 (J Med Chem, 2018).
pKd, pKi: −log10 of the molar value. Values after ≈ are worked out from the molar mass of the structure shown.

Legend:
Acinetobacter baumannii [1] = assay: Antibacterial activity against Acinetobacter baumannii NCTC 13303 producing OXA-26/51 infected in sc dosed Swiss albino mouse administered 1 hr post infection and measured upto 7 days; conditions: NCTC 13303, 168 h
Escherichia coli = assay: Antibacterial activity against Escherichia coli DH10B transfected with pBC SK (-) KPC-2 by broth microdilution method; assay type: functional
[2] = Inhibition of bacteria OXA-48 assessed as apparent inhibition constant using nitrocefin as substrate
Acinetobacter baumannii [3] = assay: Synergistic antibacterial activity against Acinetobacter baumannii SL46 producing OXA-23/51 infected in sc dosed Swiss albino mouse assessed as meropenem MIC at 8 ug/ml administered 2 hrs post infection and measured upto 7 days; assay type: functional; conditions: SL46, 168 h, dose 8 µg/ml, time <= 7 day
Acinetobacter baumannii [4] = assay: Synergistic antibacterial activity against Acinetobacter baumannii NCTC 13303 producing OXA-26/51 infected in sc dosed Swiss albino mouse assessed as meropenem MIC at 8 ug/ml administered […] post infection and measured upto 7 days; assay type: functional; conditions: NCTC 13303, 168 h, dose 8 µg/ml, time <= 7 day
Acinetobacter baumannii [5] = assay: Synergistic antibacterial activity against Acinetobacter baumannii NCTC 13303 producing OXA-26/51 infected in sc dosed Swiss albino mouse assessed as cefepime MIC at 8 ug/ml administered 1 hr post infection and measured upto 7 days; assay type: functional; conditions: NCTC 13303, 168 h, dose 8 µg/ml, time <= 7 day
Acinetobacter baumannii [6] = assay: Synergistic antibacterial activity against Acinetobacter baumannii SL46 producing OXA-23/51 infected in sc dosed Swiss albino mouse assessed as cefepime MIC at 8 ug/ml administered 1 hr post infection and measured upto 7 days; assay type: functional; conditions: SL46, 168 h, dose 8 µg/ml, time <= 7 day
Klebsiella pneumoniae [7] = assay: Synergistic antibacterial activity against Klebsiella pneumoniae jefferson 1773 producing OXA-181 assessed as meropenem MIC at 8 ug/ml by broth microdilution method; assay type: functional; conditions: dose 8 µg/ml
Acinetobacter baumannii [8] = assay: Synergistic antibacterial activity against Acinetobacter baumannii NCTC 13303 producing OXA-26/51 infected in sc dosed Swiss albino mouse assessed as colistin MIC at 8 ug/ml administered […] post infection and measured upto 7 days; assay type: functional; conditions: NCTC 13303, 168 h, dose 8 µg/ml, time <= 7 day
Bacteria [9] = test system: Bacteria
Acinetobacter baumannii [10] = assay: Synergistic antibacterial activity against Acinetobacter baumannii NCTC 13303 producing OXA-26/51 infected in sc dosed Swiss albino mouse assessed as tigecycline MIC at 8 ug/ml administered […] post infection and measured upto 7 days; assay type: functional; conditions: NCTC 13303, 168 h, dose 8 µg/ml, time <= 7 day
Acinetobacter baumannii [11] = assay: Antibacterial activity against Acinetobacter baumannii SL46 producing OXA-23/51 infected in sc dosed Swiss albino mouse administered 1 hr post infection and measured upto 7 days; conditions: SL46, 168 h
Bacteria [12] = assay: Inhibition of bacteria OXA-48 assessed as second order rate constant K2/K using nitrocefin as substrate
Pseudomonas aeruginosa [13] = assay: Synergistic antibacterial activity against Pseudomonas aeruginosa 715 assessed as cefepime MIC at 8 ug/ml by broth microdilution method; assay type: functional; conditions: dose 8 µg/ml
Acinetobacter baumannii [14] = assay: Antibacterial activity against Acinetobacter baumannii NCTC 13301 producing OXA-23/51 infected in sc dosed Swiss albino mouse administered 1 hr post infection and measured upto 7 days; assay type: functional; conditions: NCTC 13301, 168 h, time <= 7 day; for ED50: read-out: PD50
Method in brief: (§1)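 Peritonitis model: male and female Swiss albino mice infected intraperitoneally with 3.5×10^5 to 3×10^6 CFU/mouse in 5% hog gastric mucin (lethal to untreated mice within 24 h). […] Survival followed 7 days; PD50/PD90 by probit analysis.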

Acinetobacter baumannii [15] = assay: Synergistic antibacterial activity against Acinetobacter baumannii NCTC 13301 producing OXA-23/51 infected in sc dosed Swiss albino mouse assessed as cefepime MIC at 8 ug/ml administered 1 hr post infection and measured upto 7 days; assay type: functional; conditions: NCTC 13301, 168 h, dose 8 µg/ml, time <= 7 day
Acinetobacter baumannii [16] = assay: Synergistic antibacterial activity against Acinetobacter baumannii NCTC 13301 producing OXA-23/51 infected in sc dosed Swiss albino mouse assessed as meropenem MIC at 8 ug/ml administered 1 hr post infection and measured upto 7 days; assay type: functional; conditions: NCTC 13301, 168 h, dose 8 µg/ml, time <= 7 day
Pseudomonas aeruginosa [17] = assay: Antibacterial activity against Pseudomonas aeruginosa 795 by broth microdilution method; assay type: functional
[18] = Binding affinity to bacteria OXA-48 assessed as dissociation constant
Acinetobacter baumannii [19] = assay: Synergistic antibacterial activity against Acinetobacter baumannii NCTC 13301 producing OXA-23/51 infected in sc dosed Swiss albino mouse assessed as colistin MIC at 8 ug/ml administered 1 hr post infection and measured upto 7 days; assay type: functional; conditions: NCTC 13301, 168 h, dose 8 µg/ml, time <= 7 day
Bacteria [20] = test system: Bacteria; remark: listed apart in the source
Pseudomonas aeruginosa [21] = assay: Synergistic antibacterial activity against Pseudomonas aeruginosa 776 assessed as cefepime MIC at 8 ug/ml by broth microdilution method; assay type: functional; conditions: dose 8 µg/ml
[22] = Binding affinity to bacteria KPC-2 assessed as dissociation constant
Acinetobacter baumannii [23] = assay: Antibacterial activity against ADC deleted Acinetobacter baumannii by broth microdilution method; assay type: functional
Acinetobacter baumannii [24] = assay: Antibacterial activity against ADC deleted Acinetobacter baumannii transfected with pWH1266 OXA-23 by broth microdilution method; assay type: functional
[25] = Inhibition of bacteria KPC-2 assessed as apparent inhibition constant using nitrocefin as substrate
Klebsiella pneumoniae [26] = assay: Antibacterial activity against Klebsiella pneumoniae CAV 1636 producing OXA-181 by broth microdilution method; assay type: functional
Bacteria [27] = assay: Inhibition of bacteria KPC-2 assessed as Koff rate using nitrocefin as substrate incubated for 30 mins
Klebsiella pneumoniae [28] = assay: Antibacterial activity against Klebsiella pneumoniae 440/1360 producing KPC-2 by broth microdilution method; assay type: functional
Klebsiella pneumoniae [29] = assay: Antibacterial activity against Klebsiella pneumoniae NY BS producing OXA-232 by broth microdilution method; assay type: functional
Bacteria [30] = assay: Inhibition of bacteria PDC-3 assessed as Koff rate using nitrocefin as substrate incubated for 30 mins
Klebsiella pneumoniae [31] = assay: Antibacterial activity against Klebsiella pneumoniae jefferson 1773 producing OXA-181 by broth microdilution method; assay type: functional
Klebsiella pneumoniae [32] = assay: Antibacterial activity against Klebsiella pneumoniae 11978 producing OXA-48 by broth microdilution method; assay type: functional
Acinetobacter baumannii [33] = assay: Antibacterial activity against Acinetobacter baumannii NCTC 13303 producing OXA-26/51 infected in sc dosed Swiss albino mouse administered 1 hr post infection and measured upto 7 days; assay type: functional; conditions: NCTC 13303, 168 h, time <= 7 day
Method in brief: as §1

Klebsiella pneumoniae [34] = assay: Antibacterial activity against Klebsiella pneumoniae 935/1884 producing KPC-3 by broth microdilution method; assay type: functional
Klebsiella pneumoniae [35] = assay: Antibacterial activity against Klebsiella pneumoniae 977/1916 producing KPC-3 by broth microdilution method; assay type: functional
Acinetobacter baumannii [36] = assay: Antibacterial activity against Acinetobacter baumannii SL46 producing OXA-23/51 infected in sc dosed Swiss albino mouse administered 1 hr post infection and measured upto 7 days; assay type: functional; conditions: SL46, 168 h, time <= 7 day
Method in brief: as §1

Klebsiella pneumoniae [37] = assay: Antibacterial activity against Klebsiella pneumoniae 1108/1989 producing KPC-3 by broth microdilution method; assay type: functional
Klebsiella pneumoniae [38] = assay: Antibacterial activity against Klebsiella pneumoniae 1084/1957 producing KPC-3 by broth microdilution method; assay type: functional

## N#C[C@@H]1CC[C@@H]2CN1C(=O)N2OS(=O)(=O)[O-].[Na+]
Acinetobacter baumannii [1]
  ED90: 49.4 mg/kg
Acinetobacter baumannii [1]; read-out: PD50
  ED50: 24 mg/kg
Escherichia coli
  MIC: > 16 µg/mL
[2]
  pKi: 6.54
Acinetobacter baumannii [3]
  MIC: 64 µg/mL
Acinetobacter baumannii [4]
  MIC: 256 µg/mL
Acinetobacter baumannii [5]
  MIC: 64 µg/mL
Acinetobacter baumannii [6]
  MIC: > 512 µg/mL
Klebsiella pneumoniae [7]
  MIC: 0.25 µg/mL
Acinetobacter baumannii [8]
  MIC: 0.5 µg/mL
Bacteria [9]
  T1/2: 0.383 h
Acinetobacter baumannii [10]
  MIC: 1 µg/mL
Acinetobacter baumannii [11]
  ED90: 66.2 mg/kg
Acinetobacter baumannii [11]; read-out: PD50
  ED50: 24.9 mg/kg
Bacteria [12]
  K: 6.4 10^5/M/s
Pseudomonas aeruginosa [13]
  MIC: > 16 µg/mL
Acinetobacter baumannii [14]
  ED90: 23.7 mg/kg
  ED50: 16.3 mg/kg
Acinetobacter baumannii [15]
  MIC: > 256 µg/mL
Acinetobacter baumannii [16]
  MIC: 1 µg/mL
Pseudomonas aeruginosa [17]
  MIC: > 16 µg/mL
[18]
  pKd: 8.85
Acinetobacter baumannii [19]
  MIC: 1 µg/mL
Bacteria [20]
  T1/2: 0.483 h

## O=C(NNC(=O)[C@@H]1CC[C@@H]2CN1C(=O)N2OS(=O)(=O)O)[C@@H]1CCNC1
Pseudomonas aeruginosa [21]
  MIC: 0.25 µg/mL
Pseudomonas aeruginosa [13]
  MIC: 0.25 µg/mL
[22]
  pKd: 7.40
Acinetobacter baumannii [23]
  MIC: 16 µg/mL (≈ 42.4 µM)
Acinetobacter baumannii [24]
  MIC: 16 µg/mL (≈ 42.4 µM)
[25]
  pKi: 5.11

## NC(=O)[C@@H]1CC[C@@H]2CN1C(=O)N2OS(=O)(=O)[O-].[Na+] [AVIBACTAM SODIUM]
Klebsiella pneumoniae [26]
  MIC: > 16 µg/mL
Bacteria [27]
  K: 1.4 10^-4/s
Klebsiella pneumoniae [28]
  MIC: > 16 µg/mL
Klebsiella pneumoniae [29]
  MIC: > 16 µg/mL
Bacteria [30]
  K: 8 10^-4/s
Klebsiella pneumoniae [31]
  MIC: > 16 µg/mL
Bacteria [9]
  T1/2: 23.9 h
Bacteria [12]
  K: 1.4 10^3/M/s
Klebsiella pneumoniae [32]
  MIC: > 16 µg/mL
Acinetobacter baumannii [23]
  MIC: 16 µg/mL
Bacteria [20]
  T1/2: 30.4 h

## O.O=C(NC1CCNCC1)[C@@H]1CC[C@@H]2CN1C(=O)N2OS(=O)(=O)O [RELEBACTAM]
Escherichia coli
  MIC: > 16 µg/mL
Pseudomonas aeruginosa [17]
  MIC: > 16 µg/mL

## O=C(NNC(=O)[C@@H]1CC[C@@H]2CN1C(=O)N2OS(=O)(=O)O)[C@@H]1CCCNC1 [ZIDEBACTAM]
Acinetobacter baumannii [33]
  ED90: 23.2 mg/kg
Acinetobacter baumannii [33]; read-out: PD50
  ED50: < 23.2 mg/kg
Klebsiella pneumoniae [26]
  MIC: > 16 µg/mL
Klebsiella pneumoniae [7]
  MIC: ≤ 0.12 µg/mL
Klebsiella pneumoniae [34]
  MIC: > 16 µg/mL
Klebsiella pneumoniae [35]
  MIC: > 16 µg/mL
Klebsiella pneumoniae [31]
  MIC: > 16 µg/mL
Klebsiella pneumoniae [32]
  MIC: > 16 µg/mL
Pseudomonas aeruginosa [21]
  MIC: 16 µg/mL
Acinetobacter baumannii [14]
  ED90: 52.3 mg/kg
  ED50: 23.2 mg/kg
Acinetobacter baumannii [36]
  ED90: 52.3 mg/kg
Acinetobacter baumannii [36]; read-out: PD50
  ED50: 23.2 mg/kg
Klebsiella pneumoniae [37]
  MIC: > 16 µg/mL
[22]
  pKd: 7.37
Klebsiella pneumoniae [38]
  MIC: > 16 µg/mL
[25]
  pKi: 5.35
